Series [1] has as its system Candida albicans. Nature of the series: Antibiofilm activity in Candida albicans ATCC 90028 assessed as increase in chitin distribution within biofilm cells at 20 uM after 18 hrs by calcofluor white staining-based confocal laser scanning microscopic analysis. Format: functional, organism-based.
Series [2] relates to Candida albicans. The experiment in a line: Antifungal activity against Candida albicans ATCC 90028 infected in Galleria mellonella larvae infected with 20 uM compound pre-treated cell suspensions assessed as reduction in fungal burden in dark for 144 hrs at 30 degC and measured every 24 hrs by hematoxylin and eosin staining-based light microscopic analysis. The format is functional, organism-based.

Series [3] relates to Candida albicans. Nature of the series: Fungicidal activity against Candida albicans ATCC 90028 assessed as reduction in cell viability in RPMI medium in presence of sorbitol. The format is functional.
For series [4], the system named is Candida albicans. Nature of the series: Growth inhibition of Candida albicans ATCC 90028 at 0.0625 ug/ml incubated for 18 hrs at 35 degC by broth microdilution method relative to control. Format: functional. To be noted: ATCC 90028, 18 h, read-out: GI. Background: Dilution methods test growth across graded concentrations, often in twofold steps.
Series [5] deals with Candida albicans. The experiment in a line: Inhibition of biofilm formation of Candida albicans ATCC 90028 after 48 hrs by XTT assay. Format: functional, organism-based. To be noted: ATCC 90028, 48 h. On the technique in general: Tetrazolium dyes change colour on reduction, which living cells bring about.
Series [6] relates to Candida albicans. The experiment in a line: Antifungal activity against Candida albicans ATCC 90028 infected in Galleria mellonella larvae infected with 20 uM compound pre-treated cell suspensions assessed as melanization incubated in dark for 144 hrs at 30 degC and measured every 24 hrs (reference value: 65%). Format: functional.
Series [7] has as its system Candida albicans. Nature of the series: Growth inhibition of Candida albicans ATCC 90028 at 8 ug/ml incubated for 48 hrs at 35 degC by broth microdilution method relative to control. Format: functional. The conditions noted are these: ATCC 90028, 48 h, read-out: GI.
The subject of series [8] is CCRF-CEM. Nature of the series: Antiproliferative activity against human CCRF-CEM cells assessed as cell viability at 50 uM after 72 hrs by MTT assay. The format is functional. To be noted: read-out: Activity. Put shortly: (§1)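 MTT viability assay in CCRF-CEM and MCF-7 cells after 72 h exposure at 25, 50, 100 and 200 µM. Results are relative to control cells without inhibitor in 0.5% DMSO. Done in triplicate; values are means ± SD of three independent experiments.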

In series [9] the test system is Candida albicans. The experiment in a line: Inhibition of biofilm formation of Candida albicans ATCC 90028 up to 20 uM […] by XTT assay. Format: functional, organism-based.
In series [10] the test system is Candida albicans. Nature of the series: Induction of apoptosis in Candida albicans ATCC 90028 protoplast assessed as late apoptotic cells at 20 uM after 48 hrs Annexin V-FITC/propidium iodide staining based flow cytometric analysis (reference value: 0.3 +/- 0.30%). The format is functional. In general terms: In flow cytometry, cells or beads pass a laser one at a time.

Series [11] has as its system Candida albicans. The experiment in a line: Growth inhibition of Candida albicans ATCC 90028 at 0.25 ug/ml incubated for 18 hrs at 35 degC by broth microdilution method relative to control. The format is functional. To be noted: ATCC 90028, 18 h, read-out: GI.
The test system of series [12] is Candida albicans. The experiment in a line: Antifungal activity against Candida albicans ATCC 90028 infected in Galleria mellonella larvae infected with 20 uM compound pre-treated cell suspensions assessed as cocoon formation incubated in dark for 144 hrs at 30 degC and measured every 24 hrs (reference value: 65%). Format: organism-based.
Series [13] concerns Candida albicans. Nature of the series: Disruption of cell wall in Candida albicans SC5314 assessed as decrease in chitin level after 18 hrs by calcofluor white staining-based flow cytometric analysis. The format is functional, organism-based.
Series [14] has as its system CCRF-CEM. The experiment in a line: Antiproliferative activity against human CCRF-CEM cells assessed as cell viability at 100 uM after 72 hrs by MTT assay. The format is functional. To be noted: read-out: Activity. Summed up:
as §1

Series [15] concerns Candida albicans. The experiment in a line: Antibiofilm activity in Candida albicans ATCC 90028 assessed as cell membrane lysis at 20 uM after 18 hrs by acridine orange/ethidium bromide staining-based confocal laser scanning fluorescence microscopic analysis. The format is functional, organism-based. Put shortly:
(§2)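 Unfixed biofilm cells were dual-stained in situ with acridine orange and ethidium bromide, each at 100 µg/mL. Confocal fluorescence and DIC imaging scored green AO nuclei, crescent-shaped chromatin, reddish-orange late apoptotic/necrotic cells and EB uptake, against untreated control biofilm. […]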

The subject of series [16] is Candida albicans. The experiment in a line: Antibiofilm activity in Candida albicans ATCC 90028 assessed as early apoptotic morphological changes by measuring crescent-shaped nuclei at 20 uM after 18 hrs by acridine orange/ethidium bromide staining-based confocal laser scanning fluorescence microscopic analysis. The format is functional. Put shortly:
as §2

The test system of series [17] is Candida albicans. Nature of the series: Growth inhibition of Candida albicans ATCC 90028 at 0.25 ug/ml incubated for 4 hrs at 35 degC by broth microdilution method relative to control. Format: functional. To be noted: ATCC 90028, 4 h, read-out: GI.
In series [18] the test system is Candida albicans. The experiment in a line: Induction of chitinase release in Candida albicans ATCC 90028 assessed as p-nitrophenyl release from N-acetyl-beta-D-glucosaminide at 20 uM by chitinolytic activity assay. Format: functional, organism-based.
Series [19] concerns Candida albicans. The experiment in a line: Ratio of MFC for fungicidal activity against Candida albicans ATCC 90028 assessed as reduction in cell viability in RPMI medium in presence of sorbitol to MFC for fungicidal activity against Candida albicans ATCC 90028 assessed as reduction in cell viability in RPMI medium in absence of sorbitol. Format: functional.
Series [20] concerns Candida albicans. The experiment in a line: Induction of apoptosis in Candida albicans ATCC 90028 protoplast assessed as viable cells at 248 uM after 48 hrs Annexin V-FITC/propidium iodide staining based flow cytometric analysis (reference value: 96.38 +/- 2.05%). Format: functional.
The subject of series [21] is Candida albicans. Nature of the series: Induction of endochitinase release in Candida albicans ATCC 90028 assessed as p-nitrophenyl release from triacetylochitotriose substrate A at 248 uM by chitinolytic activity assay. The format is functional, organism-based.
Series [22] has as its system Candida albicans. The experiment in a line: Antifungal activity against Candida albicans ATCC 90028 infected in Galleria mellonella larvae infected with 31 uM compound pre-treated cell suspensions assessed as reduction in fungal cell nodules in dark for 144 hrs at 30 degC and measured every 24 hrs by hematoxylin and eosin staining-based light microscopic analysis. The format is functional, organism-based.

Series [23] concerns Candida albicans. Nature of the series: Effect on dilpoid nuclei level in Candida albicans ATCC 90028 planktonic forms at 0.03 ug/ml by ethidium bromide staining based gel electrophoresis and confocal laser scanning microscopy. The format is functional, organism-based.
Series [24] deals with Candida albicans. Nature of the series: Antibiofilm activity in Candida albicans ATCC 90028 assessed as late apoptotic morphological changes by measuring reddish-orange fluorescence at 248 uM after 18 hrs by acridine orange/ethidium bromide staining-based confocal laser scanning fluorescence microscopic analysis. The format is functional, organism-based. Summed up: as §2

Series [25] concerns Candida albicans. Nature of the series: Induction of apoptosis in Candida albicans ATCC 90028 protoplast assessed as late apoptotic cells at 248 uM after 48 hrs Annexin V-FITC/propidium iodide staining based flow cytometric analysis (reference value: 0.3 +/- 0.30%). Format: functional.
Series [26] in a line: In-vitro chitinolytic activity of the compound assessed as p-nitrophenyl release from N-acetyl-beta-D-glucosaminide at 248 uM by chitinolytic activity assay. The format is functional.
Series [27] has as its system Candida albicans. Nature of the series: Effect on dilpoid nuclei level in Candida albicans ATCC 90028 planktonic forms at 128 ug/ml by ethidium bromide staining based gel electrophoresis and confocal laser scanning microscopy. Format: functional, organism-based.
In series [28] the test system is Candida albicans. Nature of the series: Induction of apoptosis in Candida albicans ATCC 90028 planktonic forms assessed as accumulation at subG1 phase at 1 to 128 ug/ml by ethidium bromide staining based gel electrophoresis and confocal laser scanning microscopy. Format: functional, organism-based.
Series [29] concerns Candida albicans. Nature of the series: Antifungal activity against Candida albicans ATCC 90028 infected in Galleria mellonella larvae infected with 31 uM compound pre-treated cell suspensions assessed as reduction in fat body formation in dark for 144 hrs at 30 degC and measured every 24 hrs by hematoxylin and eosin staining-based light microscopic analysis. The format is functional, organism-based.

Series [30] deals with Candida albicans. The experiment in a line: Inhibition of biofilm formation of Candida albicans ATCC 90028 up to 248 uM […] by XTT assay. The format is functional, organism-based.

What is called MFC is the smallest concentration meeting the test's criterion for killing the fungus. The term IC50 denotes the point on the concentration scale where inhibition reaches its midpoint. Low values mean greater potency in that assay, high ones weaker potency in that assay.

The source made the active and inactive calls.

In the case of `CC(Cn1cnc2c1c(=O)n(C)c(=O)n2C)OCc1cn(CCCn2nc3c(Br)c(Br)c(Br)c(Br)c3n2)nn1` (configuration not stated), the result in the series on Candida albicans [1], in the series with Candida albicans [2] and with Candida albicans [15] was Active. For the same compound, the MFC in the series on Candida albicans [3] was found to be 10 µM. Further, the inhibition of growth at 0.0625 µg/mL in the series on Candida albicans [4] stood at 99.2%. In addition, the IC50 with Candida albicans [5] is 20 µM. In addition, the Activity is 80% with Candida albicans [6], 0.22% in the series with Candida albicans [10], 98% in the series with Candida albicans [12] and “Dose-dependent effect” in the series with Candida albicans [13]. The inhibition of growth at 8 µg/mL in the series with Candida albicans [7] stood at 99.9%. The viability at 50 µM in the series with CCRF-CEM [8] amounted to 0%. For the same compound, the inhibition entry in the series on Candida albicans [9] was “inactive”. Further, the inhibition of growth at 0.25 µg/mL in the series with Candida albicans [11] stood at 99.4%; in the series with Candida albicans [17], 99.1%. Moreover, in the series with CCRF-CEM [14], the viability at 100 µM is 0%. In addition, the “fold change (FC)” value with Candida albicans [16] was found to be 2. Also, the result with Candida albicans [18] was inactive. Moreover, in the series with Candida albicans [19], the Ratio came out at 2.

On to `CC(CN1c2ccccc2Sc2ccccc21)OC(=O)OC(C)Cn1cnc2c1c(=O)n(C)c(=O)n2C` (configuration not stated), for which the inhibition of growth at 0.0625 µg/mL with Candida albicans [4] was 99.7%. The compound also registered an IC50 in the series with Candida albicans [5] of 248 µM. For the same compound, the Activity in the series with Candida albicans [20] is 2.8%; with Candida albicans [25], 0.1%; in series [26], 0.01 to 0.03 µmol/min. Besides, the inhibition of growth at 8 µg/mL in the series with Candida albicans [7] is 100%. Also, the result with Candida albicans [21], in the series on Candida albicans [23], in the series on Candida albicans [27] and in the series on Candida albicans [28] was inactive. Besides, in the series with CCRF-CEM [8], the viability at 50 µM stood at 7.9%. Further, the inhibition of growth at 0.25 µg/mL is 99.9% in the series on Candida albicans [11] and 99% in the series with Candida albicans [17]. Besides, the result in the series on Candida albicans [22], in the series with Candida albicans [24] and with Candida albicans [29] was Active. For the same compound, in the series with CCRF-CEM [14], the viability at 100 µM came to 0%. Further, the inhibition entry in the series on Candida albicans [30] is “inactive”.

Values taken from ChEMBL document CHEMBL4229342, “Synthesis of novel proxyphylline derivatives with dual Anti-Candida albicans and anticancer activity” (Eur J Med Chem, 2018).
